# Shown are actives, neighbours in structure and some others; about 1.2% of the full set was active somewhere.
# MsrA inhibitor – inhibits bovine methionine sulfoxide reductase A. purified bovine MsrA, absorbance read-out. inhibition, % at 15.5 µM. 360,000 compounds, 0.75% hits. AID 651718;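 also: 0% = vehicle wells with enzyme and 100% = reference inhibitor wells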
# procasp3 activ – activators of human procaspase-3; activation, % at 8.5 µM; 330,000 compounds, 0.11% hits; AID 463141; P42574; recombinant procaspase-3 D3A, Ac-DEVD-pNA absorbance 405 nm;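 active = activation above the mean of all tested compounds plus 3 SD, cut at about 21% in these data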;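 also: 0% = DMSO alone and 100% = DMSO wells spiked with extra 5 µM PC-3 D3A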
# Target sequence (P42574 whole entry D9A/D28A/D175A): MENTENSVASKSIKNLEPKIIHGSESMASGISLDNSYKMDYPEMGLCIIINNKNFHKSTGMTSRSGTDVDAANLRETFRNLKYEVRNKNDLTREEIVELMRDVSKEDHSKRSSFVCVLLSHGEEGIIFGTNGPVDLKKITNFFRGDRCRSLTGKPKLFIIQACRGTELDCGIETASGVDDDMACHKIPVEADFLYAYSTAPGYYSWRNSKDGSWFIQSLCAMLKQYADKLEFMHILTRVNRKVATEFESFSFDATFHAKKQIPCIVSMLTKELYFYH
#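 Assay system – Procaspase-3 D3A mutant, all three cleavage aspartates alanine · Controls – DMSO-only low control, 5 µM PC-3 D3A high control · Schedule – 1 h compound preincubation, 2 h substrate hydrolysis at 25 °C · Signal – 405 nm absorbance of p-nitroaniline, reads at 0 and 120 min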
# procasp7 counter – counter-screen: procaspase-7 (human) activation. activation, % at 8.5 µM. AID 463210. P55210. 330,000 compounds, 0.093% hits. recombinant procaspase-7, Ac-DEVD-pNA absorbance 405 nm; D23A/D198A/D206A triple mutant, cannot self-cleave; scale: DMSO 0, 5 µM enzyme 100;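 active = percent activation above the screen-wide mean plus 3 SD, cut at about 25% in these data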
# Target sequence (P55210 whole entry D23A/D198A/D206A): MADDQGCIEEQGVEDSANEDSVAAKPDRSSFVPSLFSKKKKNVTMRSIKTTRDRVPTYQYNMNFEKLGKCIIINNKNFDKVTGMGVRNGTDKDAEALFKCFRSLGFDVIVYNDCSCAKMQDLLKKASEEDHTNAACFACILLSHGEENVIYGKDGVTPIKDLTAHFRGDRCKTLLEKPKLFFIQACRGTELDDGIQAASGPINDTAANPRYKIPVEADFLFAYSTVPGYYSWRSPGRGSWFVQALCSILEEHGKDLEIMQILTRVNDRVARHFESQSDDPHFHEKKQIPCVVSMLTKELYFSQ
#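 Replicates: singlicate. Assay system: Procaspase-7 triple mutant (PC-7 D3A). Signal: 405 nm absorbance of p-nitroaniline. Times: 1 h preincubation, 2 h reaction. Buffer or medium: Zinc-free HEPES pH 7.4 with 300 mM NaCl, 0.01% Triton X-100. Also added: DEVD-pNA substrate. Benchmarks: DMSO wells as 0%, DMSO with 5 µM added PC-7 as 100%.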
# bovine MsrA act – activators of bovine methionine sulfoxide reductase A; 360,000 compounds, 0.3% hits; activation, % at 10.6 µM; purified bovine MsrA, absorbance read-out; in the data active = activation above about 7.5%;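 also: 0% = vehicle and 100% = reference activator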
# MsrA inh confirm – bovine MsrA inhibition, confirmed. 2,300 compounds, 41% hits. shares compounds with MsrA inhibitor. inhibition, % at 15.5 µM. purified bovine MsrA, absorbance read-out. AID 651822;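 also: coupled to thioredoxin reductase with NADPH and selenocystamine and DMSO as substrate; 0% = vehicle only and 100% = full effect of reference inhibitor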
# * = called active by the depositor; . = not tested or not shown. Rule as the data show it, unless noted: active = inhibition above about 4.5%; inactive = the rest.
SMILES,MsrA inhibitor,procasp3 activ,procasp7 counter,bovine MsrA act,MsrA inh confirm
CCOc1ccc(C2=CS/C(=C(\C#N)c3nnc4n3CCCCC4)N2CC)cc1,3,-3,1,-4,.
Cc1ccc(Nc2ccc(C(N)=O)cc2[N+](=O)[O-])cc1C,19*,-1,-3,-4,12*
O=C(Nc1nc2ccccc2s1)c1ccc(N2CCCCC2)c([N+](=O)[O-])c1,4.7*,1,4,-1,2
O=C(Cc1ccc2cccnc2c1)c1ccc(O)cc1O,5.0*,9,-3,-16,4
COc1ccc(/C=C/C(=O)Nc2cc(=O)n(C)c(=O)n2C)cc1,5.0*,-4,-7,-14,4
Cc1[nH]n(-c2ccccc2)c(=O)c1C=Nc1ccc(S(=O)(=O)Nc2nccs2)cc1,5.7*,-1,1,-3,3
Clc1ccccc1Cn1nc(-c2ccccc2)nc1-c1ccccc1,-1,3,2,1,.
C[n+]1ccccc1/C=C/c1ccc([N+](=O)[O-])cc1,6.0*,13,-2,-3,6.8*
Cc1ccc(C(=O)N=c2sccn2C)cc1C,2,-1,5,4,.
O=C(NCCc1csc(-c2ccccc2)n1)c1c(F)cccc1F,1,-1,0,-1,.
COc1ccc(/C=N/NC(=O)c2cc(-c3ccccc3)nc3ccccc23)c(OC)c1,5.4*,21,-3,-6,4
CCOC(=O)N/N=C/c1ccc(N2CCOCC2)s1,5.3*,-1,-7,-12,5.7*
O=C(NCCC1=CCCCC1)c1ccc(=O)oc1,6.9*,-11,9,-18,7.1*
Cc1onc(-c2ccccc2)c1C(=O)Nc1nnc(-c2ccncc2)s1,5.0*,-3,1,-19,4.9*
O=[N+]([O-])c1ccc(CN2[C@H](COCc3ccccc3)C=CS2(=O)=O)cc1,1,.,.,.,.
C#CCOc1ccc(C2C3=C(CC(C)(C)CC3=O)N(CC(=O)O)C3=C2C(=O)CC(C)(C)C3)cc1OC,0,-8,-17,-3,.
CCN(Cc1ccccc1)c1ccc(/C=N/N=C(N)N)cc1,0,-1,-7,-7,.
CCOC(=O)c1cnn2c(C(F)(F)F)cc(-c3ccccc3)nc12,1,1,2,-3,.
O=C(c1ccccc1)c1ccc2nc(-c3ccc(NC(=O)c4ccccc4F)cc3)[nH]c2c1,3,1,1,1,.
CC(CN(C)Cc1ccccc1)OC(=O)c1ccccc1F (stereo not given),0,2,1,-1,.
CN1CCCCC(NC(=O)C23CC4CC(CC(C4)C2)C3)C1=O (stereo not given),1,.,.,.,.
O=C1c2ccccc2C(=O)C1c1ccc(O)cc1,4.9*,6,-10,-5,3
O=C(O)c1cccc(Nc2nc(C(F)(F)F)nc3ccccc23)c1,4.7*,0,5,-7,2
CC1(C)S/C(=N/N=C/c2ccco2)NC1=O,5.9*,1,-3,-14,5.5*
CCc1ccc(S(=O)(=O)/N=C2\C=C(NS(=O)(=O)c3ccccc3)C(=O)c3ccccc32)cc1,1,.,.,-12,.
SMILES,MsrA inhibitor,procasp3 activ,procasp7 counter,bovine MsrA act,MsrA inh confirm
Nc1[nH]c(C(=O)c2ccc(Br)cc2)c(-c2ccccc2Cl)c1C(=O)NCCc1c[nH]c2ccccc12,2,.,.,.,.
Cc1ccsc1/C=N/NC(=O)c1cccs1,4,2,1,-3,.
CC1(C)CC(=O)C=C(Nc2ccc(C(=O)O)cc2)C1,7.0*,-3,-2,-4,3
O=C(N/N=C/c1sc(N2CCOCC2)nc1-c1ccccc1)c1ccccc1Cl,0,9,0,-11,.
Cc1nc2ccc(NC(=O)c3cc([N+](=O)[O-])cc([N+](=O)[O-])c3Cl)cc2s1,5.5*,-11,4,2,2
CC1CCCCN1c1nc2nonc2nc1N1CCCCC1C (stereo not given),2,4,-12,-3,.
Cn1cnnc1Sc1ccc(/C=C/C(=O)c2ccc(O)cc2)cc1[N+](=O)[O-],5.7*,4,-10,-12,3
CO[C@H]1C=CO[C@@]2(C)Oc3c(C)c(O)c4c(O)c(c(C=NN5CCN(C)CC5)c(O)c4c3C2=O)NC(=O)C(C)=CC=C[C@H](C)[C@H](O)[C@@H](C)[C@@H](O)[C@@H](C)[C@H](OC(C)=O)[C@@H]1C,5.4*,-8,-12,-4,3
CCNC(=O)N1C[C@H]2CON(C)[C@H]2C[C@H]1c1ccc(N2CCCCC2)cc1,0,.,.,.,.
Cc1cccc(C)c1-n1cccc1/C=C1/C(=N)N2C(=NC1=O)SN=C2S(C)(=O)=O,7.4*,-2,-3,-8,5.8*
CC(=C/c1ccco1)/C=N/NC(=O)c1nnn(-c2nonc2N)c1CN(C)C,7.7*,3,7,-5,5.4*
O=S1(=O)N=C(N2CCc3ccccc3C2)c2ccccc21,-1,7,7,-2,.
O=C(N/N=C\c1cn[nH]c1-c1ccccc1)c1ccc([N+](=O)[O-])cc1,3,-4,-3,-1,.
Nc1ccc(F)c(CN2CCN(c3ncc(Cc4ccccc4)cn3)CC2)c1,1,.,.,.,.
COc1ccc(CN2C[C@H](COCc3ccccc3)Oc3cccc(Oc4ccc(C(C)C)cc4)c3S2(=O)=O)cc1,0,.,.,.,.
COC(=O)c1cc(S(=O)(=O)NCC2CCN(C(=O)C(=O)c3cccs3)CC2)cs1,0,.,.,.,.
O=C(NN=Cc1ccc(F)c(F)c1)c1ccc(NS(=O)(=O)c2cccs2)cc1,3,1,5,-6,.
CN(Cc1ccccc1)C(=O)c1cccc(NC(=O)Cc2cccc(NC(=O)C3CCN(C(=O)CCc4ccccc4)CC3)c2)c1,1,.,.,.,.
CC(=Nc1ccc(Cl)cc1N)c1c(O)cc(C)oc1=O,0,.,.,.,.
CN(C)c1ccc(C(=O)Nc2ccc(S(=O)(=O)NC3=NCCCCC3)cc2)cc1,5.1*,-3,-4,-6,2
COc1ccc(NC(=O)N(C)C[C@H]2OCc3cn(nn3)CCCC(=O)N([C@H](C)CO)C[C@@H]2C)cc1,2,.,.,.,.
COc1ccccc1S(=O)(=O)N(C)C[C@H]1Oc2cc(Br)ccc2S(=O)(=O)N([C@H](C)CO)C[C@H]1C,5.6*,.,.,.,0
CC(C)Cc1nc(SCC(=O)N2CCCC2)c2c(=O)n(C)c(=O)n(C)c2n1,8.0*,3,7,-2,7.2*
c1ccc(Nc2nc3ccccc3n3nnnc23)cc1,8.1*,3,5,-2,4.9*
O=C(N/N=C/c1ccc([N+](=O)[O-])s1)c1ccccc1,2,-9,-3,6,.
CC(C)/C=N/Nc1nc2c(c(=O)n(C)c(=O)n2C)n1C,0,-1,0,-3,.
COc1ccccc1/C=C/C=N/NC(=O)c1ccc(=O)n(C)c1,8.1*,2,1,-12,6.9*
O=C(NC(=S)NCCCN1CCOCC1)c1cccc2ccccc12,9.4*,8,9,-9,3
COCCn1c(SCC(=O)Nc2ccc3c(c2)OCCO3)nc2c(c1=O)SC(C)C2 (stereo not given),5.2*,-7,0,-11,2

# Source: PubChem BioAssay (The Scripps Research Institute Molecular Screening Center)
